The source of these data is ChEMBL document CHEMBL1123057, “gamma-Aminobutyric acid esters. 2. Synthesis, brain uptake, and pharmacological properties of lipid esters of gamma-aminobutyric acid” (J Med Chem, 1985).

Data set [1] has as its system Mus musculus. The experiment in a line: Compound was evaluated for the effect on the uptake in mouse brain, at dose 78 mg/Kg (ip) after a time period of 15 min. It counts as functional, organism-based. The method in brief:
(§1)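 Mice received a single systemic dose (ip or sc) of ¹⁴C-labeled compound in 0.5 mL of 0.14 N saline or 25% propylene glycol/water, depending on the compound. Brain was taken at the stated time and homogenized in 8 mL of 1% SDS/6 M urea/EDTA in 0.03 M phosphate (pH 7.4). Aliquots were counted by liquid scintillation and expressed as nmol/g brain.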

The subject of data set [2] is Mus musculus. Briefly: Compound was evaluated for the effect on the uptake in mouse brain, at dose 78 mg/kg (ip) after a time period of 5 min. Format: functional, organism-based. Details: dose 78 mg/kg. The method in brief: as §1
Data set [3] in a line: Octanol:water partition coefficient is evaluated. It counts as physicochemical.
Data set [4] concerns Mus musculus. Briefly: Percent amount of compound was determined in liver per gram of tissue after 5 min of administration at a dose of 67 mg/kg. Format: functional, organism-based. Details: dose 67 mg/kg. Put shortly:
(§2)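 Balb-c mice (20 ± 2 g) received a single sc injection of the ¹⁴C-labeled ester in 0.5 mL of 25% propylene glycol in water. Brain and liver were removed at 5 min, weighed and homogenized in urea/SDS/EDTA phosphate protein solvent (pH 7.6). Aliquots were counted for ¹⁴C by liquid scintillation. BPI = brain amount per g as % of liver amount per g. Mean ± SEM, n = 3.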

The test system of data set [5] is Mus musculus. The experiment in a line: Compound was evaluated for the effect on the uptake in mouse brain, at dose 78 mg/Kg (ip) after a time period of 30 min. It counts as functional, organism-based. Put shortly:
as §1

Data set [6] deals with Mus musculus. The experiment in a line: Ability to penetrate the blood-brain barrier of mice was evaluated by measuring the brain penetration index (BPI) at dose 67 mg/Kg, administered subcutaneously. Format: functional, organism-based. Put shortly: as §2
Data set [7] relates to Mus musculus. The experiment in a line: BPI index was determined at 5 min after subcutaneous administration to mice. Format: functional. The method in brief:
as §2

The test system of data set [8] is Mus musculus. The experiment in a line: Percent amount of compound was determined in liver per gram of tissue after 5 min of administration at a dose of 3-39 mg/Kg; range is 4.2-165. It counts as functional, organism-based.
Data set [9] relates to Mus musculus. Briefly: BPI index was determined at 5 min after subcutaneous administration. Format: functional. Put shortly:
as §2

Data set [10] deals with Mus musculus. The experiment in a line: Ability to penetrate the blood-brain barrier of mice was evaluated by measuring the brain penetration index (BPI) at dose 3-39 mg/Kg, administered subcutaneously; range is 0.04-1.81. Format: functional, organism-based.

For the molecule `NCCCC(=O)OCC(O)CO.O=C(O)C(F)(F)F` (stereo unspecified), the Uptake with Mus musculus [1] amounted to 14 nM/g; with Mus musculus [2], 4.8 nM/g; in the data set with Mus musculus [4] it was 157 nM/g; with Mus musculus [5], 16.4 nM/g; in the data set on Mus musculus [6], 4.8 nM/g. Besides, the K in data set [3] is listed as 0.01. This molecule returned a BPI in the data set on Mus musculus [7] of 3.
`NCCCC(=O)O` [GAMMA-AMINOBUTYRIC ACID]: the Uptake is 4.2 nM/g with Mus musculus [8] and 0.04 nM/g in the data set on Mus musculus [10]. The molecule further had a BPI with Mus musculus [9] of 0.96. In addition, the K in data set [3] amounted to 0.004.
